Experimental data taken from ChEMBL document CHEMBL3526038, “The role of a basolateral transporter in rosuvastatin transport and its interplay with apical breast cancer resistance protein in polarized cell monolayer systems” (Drug Metab Dispos, 2012).

Columns and labels:
[1] = Cmax in healthy human at 20 mg, po; conditions: in vivo
[2] = Cellular uptake in human Caco2 cells after 30 mins by Michaelis-Menten equation analysis; type: ADME, cell-based, Caco-2
How it was run: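 Caco-2 monolayers (21-28 days). Rosuvastatin at various concentrations was dosed basolaterally in HBSSg pH 7.4 and incubated 30 min at 37°C. Apical samples and ice-cold-washed, acetonitrile-lysed cells were analysed by LC-MS/MS. Total uptake was fitted by nonlinear regression to saturable plus nonsaturable components to give Km; mean ± S.D., n = 3.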

[3] = Oral bioavailability in human at 40 mg; type: ADME, organism-based; conditions: in vivo
Homo sapiens = assay: Total clearance in human at 40 mg, po; type: ADME, organism-based; conditions: in vivo
[4] = Apparent permeability from apical to basolateral side of human Caco2 cells at 2 uM after 60 to 120 mins; type: ADME, cell-based; conditions: Caco-2
How it was run: (§1)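 Monolayers on collagen-coated polycarbonate Transwells (0.4 μm pores), seeded at 60,000 cells/cm². Caco-2 were used at 21-28 days (TEER > 450 Ω·cm²); BCRP-MDCK at 7-11 days (TEER > 1200 Ω·cm²), stably expressing human ABCG2 R482 under neomycin selection. Rosuvastatin 2 μM in HBSSg pH 7.4 was dosed apically or basolaterally at 37°C. Samples were taken at 60 and 120 min for LC-MS/MS. Papp was determined; ER = Papp B-to-A / Papp A-to-B; triplicate.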

[5] = Apparent permeability from basolateral to apical side of human Caco2 cells at 2 uM after 60 to 120 mins; type: ADME, cell-based; conditions: Caco-2; how it was run: as §1
[6] = Efflux ratio of apparent permeability from basolateral to apical over apical to basolateral side of human Caco2 cells at 2 uM after 60 to 120 mins; type: ADME, cell-based; conditions: Caco-2; how it was run: as §1
[7] = Apparent permeability from apical to basolateral side of MDCK cells at 2 uM after 60 to 120 mins; type: ADME, cell-based, Canis lupus familiaris; conditions: dog; how it was run: as §1
[8] = Apparent permeability from basolateral to apical side of MDCK cells at 2 uM after 60 to 120 mins; type: ADME, cell-based, Canis lupus familiaris; conditions: dog; how it was run: as §1
[9] = Efflux ratio of apparent permeability from basolateral to apical over apical to basolateral side of MDCK cells at 2 uM after 60 to 120 mins; type: ADME, cell-based, Canis lupus familiaris; conditions: dog; how it was run: as §1
BCRP [10] = assay: Apparent permeability from apical to basolateral side of MDCK cells overexpressing BCRP at 2 uM after 60 to 120 mins; type: ADME, cell-based, Canis lupus familiaris; conditions: dog; how it was run: as §1
BCRP [11] = assay: Apparent permeability from basolateral to apical side of MDCK cells overexpressing BCRP at 2 uM after 60 to 120 mins; type: ADME, cell-based, Canis lupus familiaris; conditions: dog; how it was run: as §1
BCRP [12] = assay: Efflux ratio of apparent permeability from basolateral to apical over apical to basolateral side of MDCK cells overexpressing BCRP at 2 uM after 60 to 120 mins; type: ADME, cell-based, Canis lupus familiaris; conditions: dog; how it was run: as §1
[13] = Partition coefficient, pKa of the compound; type: physicochemical; conditions: octanol/water
[14] = Activity at OSTalpha/OSTbeta in human Caco2 cells assessed as drug transport from basolateral to apical side at 2 uM in presence of chenodoxycholate relative to control; type: ADME, cell-based; conditions: caco-2, 2 µM
[15] = Activity at OSTalpha/OSTbeta in human Caco2 cells assessed as drug transport from basolateral to apical side at 2 uM in presence of lithocholate acid relative to control; type: ADME, cell-based; conditions: caco-2, 2 µM
[16] = Activity at OSTalpha/OSTbeta in human Caco2 cells assessed as drug transport from basolateral to apical side at 2 uM in presence of taurocholate relative to control; type: ADME, cell-based; conditions: caco-2, 2 µM
[17] = Activity at OSTalpha/OSTbeta in human Caco2 cells assessed as drug transport from basolateral to apical side at 2 uM in presence of taurolithocholate relative to control; type: ADME, cell-based; conditions: caco-2, 2 µM
[18] = Activity at OSTalpha/OSTbeta in human Caco2 cells assessed as drug transport from basolateral to apical side at 2 uM in presence of dehydroepiandrosterone sulfate relative to control; type: ADME, cell-based; conditions: caco-2, 2 µM
[19] = Activity at OSTalpha/OSTbeta in human Caco2 cells assessed as drug transport from basolateral to apical side at 2 uM in presence of digoxin relative to control; type: ADME, cell-based; conditions: caco-2, 2 µM
[20] = Activity at OSTalpha/OSTbeta in human Caco2 cells assessed as drug transport from basolateral to apical side at 2 uM in presence of estrone 3-sulfate relative to control; type: ADME, cell-based; conditions: caco-2, 2 µM
[21] = Activity at OSTalpha/OSTbeta in human Caco2 cells assessed as drug transport from basolateral to apical side at 2 uM in presence of spironolactone relative to control; type: ADME, cell-based; conditions: caco-2, 2 µM
[22] = Activity at OSTalpha/OSTbeta in human Caco2 cells assessed as drug transport from basolateral to apical side at 2 uM in presence of bromosulfophthalein relative to control; type: ADME, cell-based; conditions: caco-2, 2 µM
[23] = Activity at OSTalpha/OSTbeta in human Caco2 cells assessed as drug transport from basolateral to apical side at 2 uM in presence of indomethacin relative to control; type: ADME, cell-based; conditions: caco-2, 2 µM
[24] = Activity at OSTalpha/OSTbeta in human Caco2 cells assessed as drug transport from basolateral to apical side at 2 uM in presence of probenecid relative to control; type: ADME, cell-based; conditions: caco-2, 2 µM
[25] = Activity at OSTalpha/OSTbeta in human Caco2 cells assessed as drug transport from basolateral to apical side at 2 uM in presence of rifamycin relative to control; type: ADME, cell-based; conditions: caco-2, 2 µM
[26] = Activity at OSTalpha/OSTbeta in human Caco2 cells assessed as drug transport from apical to basolateral side at 50 uM in presence of 10 uM taurolithocholate relative to control; type: ADME, cell-based; conditions: caco-2, 50 µM
How it was run: (§2)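 Caco-2 monolayers (21-28 days, TEER > 450 Ω·cm²). Rosuvastatin 50 μM was dosed apically with 10 μM atenolol as a low-permeability marker, in HBSSg/MES at pH 5.5. Basolateral buffer was HBSSg/HEPES pH 7.4, with or without tauroolithocholate (10, 50 or 100 μM). Incubated at 37°C. Basolateral samples were taken at 15, 30 and 60 min and measured by LC-MS/MS. Efflux was normalised to BCA protein and expressed as % control; triplicate.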

[27] = Activity at OSTalpha/OSTbeta in human Caco2 cells assessed as drug transport from apical to basolateral side at 50 uM in presence of 50 uM taurolithocholate relative to control; type: ADME, cell-based; conditions: caco-2, 50 µM; how it was run: as §2
[28] = Activity at OSTalpha/OSTbeta in human Caco2 cells assessed as drug transport from apical to basolateral side at 50 uM in presence of 100 uM taurolithocholate relative to control; type: ADME, cell-based; conditions: caco-2, 50 µM; how it was run: as §2

Q: Which results are given for `CC(C)c1nc(N(C)S(C)(=O)=O)nc(-c2ccc(F)cc2)c1/C=C/[C@@H](O)C[C@@H](O)CC(=O)[O-].CC(C)c1nc(N(C)S(C)(=O)=O)nc(-c2ccc(F)cc2)c1/C=C/[C@@H](O)C[C@@H](O)CC(=O)[O-].[Ca+2]` [ROSUVASTATIN CALCIUM]?
A: Cmax [1]: 6 nM; Kd ([2]; caco-2): 0.9985 µL/min/mg; Km at 0.5 h ([2]; human, Caco-2 cells): 4.21 µM; Jmax ([2]; human, caco-2, 0.5 h): 24.64 pmol/min/mg; bioavailability [3]: 20%; CL (Homo sapiens): 70%; Papp A→B at 2 µM [4]: 0.25 ×10⁻⁶ cm/s; Papp B→A at 2 µM [5]: 20.7 ×10⁻⁶ cm/s; efflux ratio at 2 µM [6]: 83.2; Papp A→B at 2 µM [7]: 0.43 ×10⁻⁶ cm/s; Papp B→A at 2 µM [8]: 0.49 ×10⁻⁶ cm/s; efflux ratio at 2 µM [9]: 1.1; Papp A→B at 2 µM (BCRP [10]): 0.28 ×10⁻⁶ cm/s; Papp B→A at 2 µM (BCRP [11]): 1.63 ×10⁻⁶ cm/s; efflux ratio at 2 µM (BCRP [12]): 5.8; pKa [13]: 4.2; Drug transport [14]: 27.9%; Drug transport [15]: 42.6%; Drug transport [16]: 29.1%; Drug transport [17]: 30.1%; Drug transport [18]: 38.1%; Drug transport [19]: 43.9%; Drug transport [20]: 28.7%; Drug transport [21]: 35.1%; Drug transport [22]: 23.5%; Drug transport [23]: 32.7%; Drug transport [24]: 73.8%; Drug transport [25]: 21.4%; Drug transport [26]: 338%; Drug transport [27]: 436%; Drug transport [28]: 359%

Q: Which results are given for `COc1cc2nc(N3CCN(C(=O)c4ccco4)CC3)nc(N)c2cc1OC` [PRAZOSIN]?
A: Papp A→B at 2 µM [4]: 3.92 ×10⁻⁶ cm/s; Papp B→A at 2 µM [5]: 41.1 ×10⁻⁶ cm/s; efflux ratio at 2 µM [6]: 10.5; Papp A→B at 2 µM [7]: 4.32 ×10⁻⁶ cm/s; Papp B→A at 2 µM [8]: 13.6 ×10⁻⁶ cm/s; efflux ratio at 2 µM [9]: 3.1; Papp A→B at 2 µM (BCRP [10]): 1.31 ×10⁻⁶ cm/s; Papp B→A at 2 µM (BCRP [11]): 45.1 ×10⁻⁶ cm/s; efflux ratio at 2 µM (BCRP [12]): 34.5
